Activity calls are given as the source filed them. The rule behind the calls is not given here.
Experiments:
[1] = molecular target: Sigma non-opioid intracellular receptor 1 (Cavia porcellus, UniProt Q60492); test: Displacement of [3H](+)-pentazocine from guinea pig brain sigma 1 receptor
[2] = Displacement of [3H]DTG rom guinea pig brain sigma 2 receptor; set-up: species or system Cavia porcellus
Rattus norvegicus [3] = species on record: Rattus norvegicus; test: Activity at sigma 2 receptor in rat astroglial cells; assay type: cell-based
Rattus norvegicus [4] = species on record: Rattus norvegicus; test: Increase in TG-2 expression in albino Wistar rat primary 14 DIV astroglial cell at 25 uM after 24 hrs by CLSM analysis; assay type: functional
Procedure, shortened: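 Astrocytes at 14 DIV were treated with 25 µM for 24 h and fixed in 4% paraformaldehyde for 20 min. They were blocked with 1% normal serum for 1 h, then incubated overnight with anti-TG-2 monoclonal (1:500), followed by FITC and TRITC anti-IgG (1:64, 2 h each). Confocal imaging at fixed settings measured cytosolic and nuclear fluorescence intensity versus control after nonspecific subtraction.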

Rattus norvegicus [5] = species on record: Rattus norvegicus; test: Increase in TG-2 expression in albino Wistar rat primary astroglial cells at 25 uM after 24 hrs; assay type: functional
Procedure, shortened: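 Primary Wistar rat astrocytes at 14 DIV were exposed to ligand 25 µM for 24 h. Densitometric percentage of TG-2 versus untreated control; HUVEC extract as positive control. Mean ± SD of four experiments.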

Rattus norvegicus [6] = species on record: Rattus norvegicus; test: Decrease of caspase 3 cleavage in albino Wistar rat primary astroglial cells at 25 uM after 24 hrs relative to control; assay type: functional
Procedure, shortened: (§1)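 Primary astrocytes from 1–2-day-old Wistar rat brains were grown 14 DIV, then exposed to ligand 25 µM for 24 h. Cells were lysed and sonicated, and 30 µg protein was run on 10% SDS-PAGE. Mean ± SD of four experiments; t test.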

[7] = Increase in apoptosis in albino Wistar rat primary 14 DIV astroglial cells at 25 uM after 24 hrs by TUNEL assay relative to control; assay type: functional
Procedure, shortened: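 Astrocytes at 14 DIV were treated 24 h at 25 µM. TUNEL labelling with fluorescein-dUTP at free 3′-OH DNA ends; apoptotic cells appear green (FITC), nonapoptotic cells red (PI). Apoptotic cells were counted against all cells in 10 random fields per dish and expressed as a percentage.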

Rattus norvegicus [8] = species on record: Rattus norvegicus; test: Increase of caspase 3 cleavage in albino Wistar rat primary astroglial cells at 25 uM after 24 hrs relative to control; assay type: functional; procedure, shortened: as §1

Sigma non-opioid intracellular receptor 1, sequence (Q60492 whole entry): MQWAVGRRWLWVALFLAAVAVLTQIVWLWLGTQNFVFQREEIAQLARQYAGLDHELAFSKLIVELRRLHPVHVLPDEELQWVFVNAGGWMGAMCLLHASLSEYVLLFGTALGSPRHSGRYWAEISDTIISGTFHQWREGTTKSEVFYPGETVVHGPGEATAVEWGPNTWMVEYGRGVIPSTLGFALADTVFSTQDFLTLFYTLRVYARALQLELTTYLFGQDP

| SMILES | Ki [1] [nM] | Ki [2] [nM] | also measured |
| --- | --- | --- | --- |
| COC(=O)C1(c2ccc(Cl)cc2)CC1CN1CCC(Cc2ccccc2)CC1 (stereo not given) | 0.82 | 11.9 |  |
| COC(=O)C1(c2ccc(Cl)cc2)CC1CN1CCN(c2ncccn2)CC1 (stereo not given) | 350 | 2710 |  |
| COC(=O)C1(c2ccccc2)CC1CN1CCC(Cc2ccccc2)CC1 (stereo not given) | 2.2 | 13.2 |  |
| COC(=O)C1(c2ccc([N+](=O)[O-])cc2)CC1CN1CCN(c2ncccn2)CC1 (stereo not given) | 619 | > 10000 |  |
| COC(=O)C1(c2ccc(OC)cc2)CC1CN1CCN(c2ccccn2)CC1 (stereo not given) | 1260 | > 10000 |  |
| COC(=O)C1(c2ccc(C)cc2)CC1CN1CCC(Cc2ccccc2)CC1 (stereo not given) | 0.97 | 8.9 |  |
| COC(=O)C1(c2ccc(Cl)cc2)CC1CN1CCN(c2ccccn2)CC1 (stereo not given) | 707 | 2400 |  |
| COC(=O)C1(c2ccc([N+](=O)[O-])cc2)CC1CN1CCC(Cc2ccccc2)CC1 (stereo not given) | 0.68 | 9 |  |
| COC(=O)C1(c2ccc(Cl)cc2)CC1CN1CCC(O)(c2ccccc2)CC1 (stereo not given) | 1.7 | 19 |  |
| COC(=O)C1(c2ccccc2)CC1CN1CCC(O)(c2ccccc2)CC1 (stereo not given) | 3.1 | 34 |  |
| O=C(CCCN1CCC(O)(c2ccc(Cl)cc2)CC1)c1ccc(F)cc1 |  |  | Activity (Rattus norvegicus [3]; filed as agonist): Agonist; Activity (Rattus norvegicus [4]): Active |
| COC(=O)C1(c2ccc(N)cc2)CC1CN1CCN(c2ccccn2)CC1 (stereo not given) | > 10000 | > 10000 |  |
| COC(=O)C1(c2ccc(OC)cc2)CC1CN1CCC(O)(c2ccccc2)CC1 (stereo not given) | 3.1 | 53 |  |
| CC[C@H]1C[C@@H]2C[C@H]3c4[nH]c5ccc(OC)cc5c4CCN(C2)[C@@H]13 [IBOGAINE] | 250 |  |  |
| COC(=O)C1(c2ccc(OC)cc2)CC1CN1CCN(c2ncccn2)CC1 (stereo not given) | 2030 | > 10000 |  |
| COC(=O)C1(c2ccccc2)CC1CN1CCN(c2ccccn2)CC1 (stereo not given) | 1330 | 6290 |  |
| COC(=O)C1(c2ccccc2)CC1CN1CCN(c2ncccn2)CC1 (stereo not given) | 3090 | > 10000 |  |
| Cc1ccccc1NC(=N)Nc1ccccc1C [DITOLYLGUANIDINE] |  | 49 |  |
| COC(=O)C1(c2ccc(C)cc2)CC1CN1CCN(c2ncccn2)CC1 (stereo not given) | 353 | 3360 |  |
| COC(=O)C1(c2ccc(C)cc2)CC1CN1CCN(c2ccccn2)CC1 (stereo not given) | 497 | 2170 |  |
| COC(=O)C1(c2ccc([N+](=O)[O-])cc2)CC1CN1CCC(O)(c2ccccc2)CC1 (stereo not given) | 1.9 | 18 |  |
| CN(C)CCN(C)CCc1ccc(Cl)c(Cl)c1 |  |  | Activity (Rattus norvegicus [5]): inactive; Activity (Rattus norvegicus [6]): Active; Activity (Rattus norvegicus [3]; filed as agonist): Agonist; Activity (Rattus norvegicus [4]): Active; Ratio [7]: 7% |
| CC[C@H]1C[C@H]2C[C@H]3c4[nH]c5ccc(OC)cc5c4CCN(C2)[C@@H]13 [IBOGAINE] |  | 9310 | Activity (Rattus norvegicus [5]): Active; Activity (Rattus norvegicus [3]; filed as agonist): Agonist; Activity (Rattus norvegicus [4]): Active; Ratio [7]: 95%; Activity (Rattus norvegicus [8]): Active |
| COC(=O)C1(c2ccc(OC)cc2)CC1CN1CCC(Cc2ccccc2)CC1 (stereo not given) | 1 | 14 |  |
| COC(=O)C1(c2ccc([N+](=O)[O-])cc2)CC1CN1CCN(c2ccccn2)CC1 (stereo not given) | 769 | > 10000 |  |
| CC(C)=CCN1CC[C@]2(C)c3cc(O)ccc3C[C@H]1[C@H]2C [(+)-PENTAZOCINE] |  | 1540 | Activity (Rattus norvegicus [6]): Active; Activity (Rattus norvegicus [3]): inactive |
| COC(=O)C1(c2ccc(N)cc2)CC1CN1CCN(c2ncccn2)CC1 (stereo not given) | > 10000 | 3590 |  |

Reference: ChEMBL document CHEMBL1142963, “Novel sigma receptor ligands: synthesis and biological profile” (J Med Chem, 2007)
